Screening results as filed in PubChem BioAssay.
NF-kB neuron act: NF-kB expression increase, human neuronal cells; NF-kB reporter expression; stronger effect = higher value; fold change at 12.5 µM; 190,000 compounds, 1.6% hits; in the data active = fold change above about 3.3
APP 5'UTR act: APP 5'UTR luciferase reporter activation | AID 1276 | activation, % at 2 µM | 190,000 compounds, 1% hits | SH-SY5Y APP 5'UTR luciferase reporter, luminescence; zero percent = DMSO vehicle wells;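 active = activation above a set limit, based on mean plus 3 SD of controls, cut at about 140% in these data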
STAT1 inh: STAT1 signaling inhibition; inhibition, % at 5.5 µM; 200,000 compounds, 0.35% hits; NIH 3T3 STAT1-luciferase reporter, IFN-gamma, luminescence;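 active = inhibition above a set limit, the mean inhibition across all tested compounds plus 3 SD, cut at about 34% in these data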
STAT3 blocker: STAT3 signaling inhibition. 190,000 compounds, 0.89% hits. inhibition, % at 5.5 µM. U3A cells, IL-6 STAT3-luciferase reporter, luminescence; host cell line lacks STAT1;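 active = inhibition above the mean inhibition across all screened compounds plus 3 SD, cut at about 44% in these data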
STAT1 activator: activators of IFN-gamma induced STAT1 signaling; NIH 3T3 STAT1-luciferase reporter, luminescence; 100% = IFN-gamma alone, no compound; activation (% of control), % at 5.5 µM; 200,000 compounds, 2.6% hits; AID 932;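 active = activation above the screen-wide mean activation plus 3 SD, cut at about 130% in these data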
STAT3 act: STAT3 signaling activation. activation (% of control), % at 5.6 µM. 190,000 compounds, 0.91% hits. U3A cells, IL-6 STAT3-luciferase reporter, luminescence; 100% = signal with IL-6 EC80 alone. AID 871;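 active = activation above the screen-wide mean of compound activation plus 3 SD, cut at about 130% in these data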
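System – human U3A cells carrying STAT3-luciferase construct · Probe or stimulus – Interleukin-6, 33 ng/mL · Schedule – compound 1 h, then IL-6 6 h at 37 °C · Signal – luminescence from STAT3-driven luciferase reporter · Evaluation – percent of IL-6-only median luminescence · Benchmarks – IL-6-only high control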
STAT1 act conf: STAT1 activation, confirmation assay | shares compounds with STAT1 activator | NIH 3T3 STAT1-luciferase reporter, IFN-gamma potentiation, luminescence; 100% = IFN-gamma EC80 alone, no compound | activation (% of control), % at 5.7 µM | 1,200 compounds, 97% hits;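 active = activation above a set limit carried over from the earlier primary STAT1 screen, cut at about 140% in these data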
NFkB act STAT1ct: counter-screen for STAT1 activators: NF-kappaB activation. shares compounds with STAT1 activator. 1,200 compounds, 43% hits. HEK293T NF-kB luciferase reporter, TNF-alpha stimulated, luminescence; 100% = TNF-alpha with vehicle only. activation (% of control), % at 5.7 µM;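 active = activation above the mean of solvent-only control wells plus 3 SD, set per campaign, cut at about 130% in these data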;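 also: TNF-alpha given at a submaximal dose yielding about 80% of full reporter signal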
STAT3 act 2: counter-screen for STAT1 activators: human STAT3 activation. activation (% of control), % at 5.7 µM. U3A cells STAT3-luciferase reporter, IL-6, luminescence; cells lack STAT1; 100 = IL-6 alone, no compound effect. 1,200 compounds, 46% hits. AID 1316. shares compounds with STAT1 activator;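 active = activation above the solvent-only control well mean plus 3 SD, set per plate batch, cut at about 110% in these data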;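 also: higher means more STAT3 reporter activation so hits are non-selective activators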
Hits are given with their value; . = inactive; / = no result shown. This is a sample that favours compounds with a hit; in the whole collection about 4.9% have one here.

SMILES	NF-kB neuron act	APP 5'UTR act	STAT1 inh	STAT3 blocker	STAT1 activator	STAT3 act	STAT1 act conf	NFkB act STAT1ct	STAT3 act 2
O=C(NC(=S)Nc1cnc2ccccc2c1)c1ccccc1	4	.	.	.	155	.	186	.	132
COc1ccc2cc3c(N)c(C(=O)N4CCCC4)sc3nc2c1	.	.	.	.	157	.	.	.	.
Cc1ccc(NC(=O)Nc2cnc3ccccc3c2)cc1	.	198	.	.	181	.	193	.	111
Nc1nc2c(s1)COc1ccccc1-2	.	.	.	.	.	.	/	/	/
O=C(Cc1ccccc1F)Nc1ccc(SC(F)F)cc1	5.3	153	.	.	162	.	169	.	127
COc1cc(/C=C/C(=O)O)cc(S(=O)(=O)Nc2cccc(SC)c2)c1OC	.	.	.	.	.	.	/	/	/
Cc1ccc2cc3c(N)c(C(=O)N4CCOCC4)sc3nc2c1	.	178	.	.	156	.	.	.	111
COc1cc(CNCCc2ccc(S(N)(=O)=O)cc2)ccc1OCC(=O)N1CCCCC1	.	.	.	.	.	.	/	/	/
Cc1c(Cl)cccc1NC(=O)Cc1ccc([N+](=O)[O-])cc1	.	.	.	.	.	.	/	/	/
Cc1cccnc1NC(=S)Nc1ccc(Br)cc1Cl	.	.	.	.	154	.	198	143	.
O=c1c2c(nc3cc(-c4ccc(F)cc4)[nH]n13)CCC2	.	.	.	.	152	.	176	.	.
CC(C)Oc1cccc(C(=O)Nc2ccc(Br)cc2F)c1	6.1	139	.	.	162	.	209	.	.
CCOC(=O)/C=C(\C)Nc1cc(C)nn1-c1ccccc1	.	.	.	.	.	.	/	/	/
O=C(/C=C/Nc1ccc(F)cc1)c1ccc(Br)cc1	/	.	.	.	172	.	218	.	.
O=c1c(Br)c(Br)cnn1-c1ccccc1	.	.	.	.	177	.	.	.	.
O=[N+]([O-])c1ccccc1OCc1nc(-c2cccs2)no1	7.6	185	.	.	180	.	226	142	122
COc1ccc(C(=O)C2CCCN(C(=O)/C=C/c3ccccn3)C2)c(C)c1 (stereo not drawn)	/	.	.	.	.	.	/	/	/
Cc1nnc(SCC(=O)NNC(=O)C(C)C)[nH]c1=O	.	.	.	.	.	.	/	/	/
Cc1ccc(-c2nc(CN3CCCCC3)cc(CN3CCCCC3)c2O)cc1	.	.	.	.	.	.	/	/	/
CC(=O)C(Sc1ncnc2sc3c(c12)CCCC3)C(C)=O	.	.	.	.	.	.	/	/	/
COC(=O)c1[nH]c2ccc(C)cc2c1NC(=O)CN1CCN(c2ccccc2)CC1	.	.	.	.	.	.	/	/	/
CC(NC(=O)COC(=O)Cc1ccc(-c2ccccc2)cc1)c1ccccc1 (stereo not drawn)	.	.	.	.	.	.	/	/	/
O=C(N/N=C/c1ccc(Br)cc1)c1ccc(Br)o1	3.5	.	.	.	159	.	190	137	113
COc1ccccc1N1CCN(C(=O)CCc2c[nH]c3ccccc23)CC1	.	.	.	.	.	.	/	/	/
Cc1ccccc1CSc1ncc(C#N)c(N)n1	.	.	.	.	166	.	169	.	.
SMILES	NF-kB neuron act	APP 5'UTR act	STAT1 inh	STAT3 blocker	STAT1 activator	STAT3 act	STAT1 act conf	NFkB act STAT1ct	STAT3 act 2
Cc1cc(C)c(C#N)c(SCC(=O)Nc2ccccc2C)n1	.	.	.	.	.	.	/	/	/
Nc1nc2ccc(-c3nc4ccccc4o3)cc2s1	10	157	.	.	152	.	231	.	.
O=C(NCc1nc2ccccc2[nH]1)C1=C[C@H](c2ccc3c(c2)OCO3)C[C@H](OCc2ccc(CO)cc2)O1	.	.	.	/	.	/	/	/	/
Cc1ccc(Cl)cc1NC(=O)c1cccc(OC(F)F)c1	.	.	.	.	.	.	/	/	/
COc1ccc(NC(=O)Nc2ccc(Br)cn2)cc1	.	.	.	.	169	.	160	.	.
COc1ccc(-c2nc(CN(CC3CCC(=O)N3)C(C)C)c(C)o2)c(C)c1C (stereo not drawn)	.	.	.	.	.	.	/	/	/
O=C(NC(Cc1c[nH]c2ccccc12)C(=O)O)c1ccccc1 (stereo not drawn)	.	.	.	.	.	.	/	/	/
COc1cc2c(cc1OC)-c1cc(N3CCCCCC3)nc(=O)n1CC2	.	.	.	.	.	.	/	/	/
CCOC(=O)CSc1nc2cc3c(cc2cc1C)OCO3	.	.	.	.	.	.	/	/	/
Cc1ccc(NC(=S)NC(=O)c2ccc(Br)o2)c(C)c1	.	.	.	.	152	.	164	.	.
Clc1c(-c2ccccc2)nnn1-c1ccccc1	4.8	153	.	.	177	.	209	137	.
Cc1ccc(/C=N/Nc2nc3ccccc3s2)o1	6.4	167	.	.	154	.	264	.	129
COc1cccc(C2=Nn3c(nnc3-c3ccccc3O)SC2)c1	.	.	.	.	.	.	/	/	/
CCOc1ccc2nc(NC(=O)CSc3ccc(Cl)cc3)sc2c1	.	.	.	.	.	.	/	/	/
Clc1ccc2nc3c4ccccc4cnn3c2c1	8	217	.	.	166	.	238	.	162
C=CCn1c(SCC(N)=O)nc2scc(-c3ccc(C)o3)c2c1=O	.	167	.	.	155	.	202	138	129
O=[N+]([O-])c1ccc(F)cc1OCc1nc(-c2cccs2)no1	6.4	156	.	.	172	.	203	145	120
CCCN1C=CC(=C/C=C(\C#N)C(=O)OCC)C=C1	.	.	.	.	164	.	183	.	134
CN(C)c1ccc(C(=O)N2CCCC2)cc1	.	.	.	.	.	.	/	/	/
Cc1cccc(/C=N\NC(=O)c2ccccc2-n2cccc2)c1	.	.	.	.	.	.	/	/	/
CCOC(=O)c1sc2nc3c(cc2c1N)COC(C(C)C)C3 (stereo not drawn)	.	145	.	.	214	.	233	.	.
Brc1ccc2nc(-c3c[nH]c4ccccc34)cn2c1	.	213	.	.	194	.	287	143	113
c1ccc2oc(-c3ccc4nc[nH]c4c3)nc2c1	5.2	138	.	.	151	.	205	135	.
C(=N\Nc1nc(N2CCCC2)nc(N2CCCC2)n1)/c1ccncc1	.	.	.	.	.	.	/	/	/
Cn1nc(CC(=O)N2CCN(c3ccccc3)CC2)c2ccccc2c1=O	.	.	.	.	.	.	/	/	/
